Test results reported in PubChem BioAssay.
Records with an inconclusive call do not appear.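 How the source made its calls, unless noted: active means growth inhibition above 25% in both replicates, a cutoff set 3 SD above the mean; inconclusive means above 25% in only one replicate; inactive means the rest.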

Columns and labels:
[1] = OD615 S. cerevisiae growth inhibition, permissive medium, pilot counter-assay, permissive growth control for S. cerevisiae lifespan shortening project (AID 705); details: OD615, 24 h, at 10 µM, stronger effect = higher value
Procedure, shortened: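 System: S. cerevisiae with engineered DeaD lifespan system / Measured by: absorbance (optical density) at 615 nm / Read-out: reduction in yeast growth (OD615) / Times: 4 h cell pre-growth, 24 h exposure at 30 °C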

[2] = Restrictive medium S. cerevisiae growth inhibition, OD615, pilot screen of yeast lifespan reduction project, restrictive growth control (AID 706;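 active means growth inhibition above a set limit, 3 SD over mean compound inhibition, in both replicates, cut at about 43% in these data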;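 further: modified DeaD lifespan yeast strain shifted to restrictive glucose medium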); details: OD615, 48 h, at 10 µM, stronger effect = higher value
Procedure, shortened: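 System: Engineered S. cerevisiae DeaD strain | Buffer or medium: Glucose-based CSMM-D restrictive medium | Schedule: 4 h pre-incubation, 48 h exposure at 30 °C | Technique: Optical density at 615 nm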

[3] = viability gain of MRP-1-high H69AR cells under doxorubicin, pilot screen, MRP-1 activator project, CellTiter-Glo, duplicate (AID 807;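 active means viability increase at or above a cutoff of the median across tested compounds plus 3 SD, cut at about 8.5% in these data, passing the limit was not always enough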;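 further: compound pretreatment 18-22 h then 72 h combined with doxorubicin; 0% = doxorubicin alone and 100% = vehicle without doxorubicin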); details: H69AR viability with doxorubicin, CellTiter-Glo luminescence; at 10 µM; stronger effect = higher value
[4] = growth suppression of beta-catenin knockout HCT116, pilot screen, human colon tumor cells (AID 823;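 active means cell viability at or below a set limit in both duplicate runs, the limit being the all-compound median minus 4 SD, cut at about 23% in these data, passing the limit was not always enough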;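 further: 0% = wells killed by 20 µM Hyamine and 100% = untreated DMSO cell wells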); details: CellTiter-Glo, 60 h, at 10 µM, stronger effect = lower value
[5] = growth suppression of PTEN-deleted HCT116, pilot screen, cell-based, HCT116 clonal line, CellTiter-Glo (AID 824;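 active means viability at or below 27.92% in each of two runs, the all-compound median minus 4 SD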;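 further: 0% = 20 µM Hyamine control and 100% = vehicle cell control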); details: 60 h, at 10 µM, stronger effect = lower value
[6] = inhibitors of the yeast RAM network, pilot screen, dse1pr::URA3 reporter, 5-FOA selection (AID 869;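 active means inhibition over a set limit, the all-compound mean plus 3 SD, in both replicate runs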;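 further: 0% = DMSO wells with no growth and 100% = 10 µM 1-NA-PP1 with full growth; RAM network block rescues cells from 5-FOA so hits raise OD615 growth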); details: S. cerevisiae dse1pr::URA3 5-FOA growth, OD615, 2 d; at 10 µM; stronger effect = higher value; strain carries analog-sensitive mutant Cbk1 kinase
[7] = RAM signaling pathway blockade in yeast – S. cerevisiae, Pdr1DBD-CYC8 efflux-inhibited sensitized strain, primary screen (AID 1298;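 active means RAM network inhibition above 8.4% in each of two replicates, 3 SD over the compound average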;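 further: 0% = DMSO untreated cells without growth and 100% = 10 µM 1-NA-PP1 full growth; higher means more yeast growth rescued from 5-FOA killing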); details: S. cerevisiae cbk1-as DSE1-URA3 strain, 5-FOA growth OD615, 2 d; at 50 µM; stronger effect = higher value

Cc1ccc(C(C(=O)NC2CCCC2)N2CCCCC2)cc1 (stereo unspecified)
inactive: growth inhibition [1] -2.54% | growth inhibition [2] -13.5% | viability increase [3] -1.32% | viability [4] 86.9% | viability [5] 90.6% | inhibition [6] 2.38% | RAM network inhibition [7] 5.61%

CCOC(=O)NC(Nc1nnc(SCC)s1)(C(F)(F)F)C(F)(F)F
inactive: growth inhibition [1] -3.14% | growth inhibition [2] 2.81% | viability increase [3] -2.85% | viability [4] 89.8% | viability [5] 91% | inhibition [6] 1.5% | RAM network inhibition [7] 3.2%

CCn1c(SCc2nc(-c3ccccc3)no2)nc2ccccc21
inactive: growth inhibition [1] -12% | growth inhibition [2] 8.5% | viability increase [3] 1.73% | viability [4] 93.1% | viability [5] 92.3% | inhibition [6] 0.38% | RAM network inhibition [7] 1.2%

CC(=O)C1=C(O)C(=O)N(CC(=O)O)C1c1ccccc1Cl (stereo unspecified)
inactive: growth inhibition [1] 0.915% | growth inhibition [2] 9.59% | viability increase [3] -0.3% | viability [4] 104% | viability [5] 104% | inhibition [6] 2.28% | RAM network inhibition [7] 2.43%

CCc1cc2c(=O)n(N)c(CCC(=O)O)nc2s1
inactive: growth inhibition [1] -14.9% | growth inhibition [2] -3.94% | viability increase [3] -1.37% | viability [4] 100% | viability [5] 96.1% | inhibition [6] 0.425% | RAM network inhibition [7] 8.13%

Cc1ccc(S(=O)(=O)N(C)Cc2nc(-c3ccc(Br)cc3)no2)cc1
inactive: growth inhibition [1] -3.27% | growth inhibition [2] -0.88% | viability increase [3] 0.27% | viability [4] 89.5% | viability [5] 87.8% | inhibition [6] 2.72% | RAM network inhibition [7] 3.02%

O=C(CC1Sc2ccccc2NC1=O)Nc1cccc(C(=O)O)c1 (stereo unspecified)
inactive: growth inhibition [1] 0.01% | growth inhibition [2] 8.77% | viability increase [3] -0.43% | viability [4] 101% | viability [5] 87% | inhibition [6] 1.14% | RAM network inhibition [7] 4.51%

O=C(NCCCNC(=O)c1cccs1)c1cccs1
inactive: growth inhibition [1] 3.77% | growth inhibition [2] -0.395% | viability increase [3] 0% | viability [4] 96.6% | viability [5] 108% | inhibition [6] 1.09% | RAM network inhibition [7] 5.26%

COc1ccccc1CNS(=O)(=O)c1ccc2c(c1)oc(=O)n2C
inactive: growth inhibition [1] -4.47% | growth inhibition [2] -0.685% | viability increase [3] -0.99% | viability [4] 101% | viability [5] 86.7% | inhibition [6] 0.795% | RAM network inhibition [7] 0.32%

Cc1cc(C(C)(C)C)ccc1OCCN(C)C
inactive: growth inhibition [1] -2.25% | growth inhibition [2] -9.14% | viability increase [3] 0.25% | viability [4] 94.2% | viability [5] 94.9% | inhibition [6] 1.58% | RAM network inhibition [7] 2.2%

Cc1ccc(-n2ncc3c(NCCCn4ccnc4)ncnc32)c(C)c1
inactive: growth inhibition [1] -3.41% | growth inhibition [2] -7.83% | viability increase [3] -0.58% | viability [4] 88.8% | viability [5] 90.6% | inhibition [6] 1.5% | RAM network inhibition [7] 2.5%

CC1CCCN(c2nc3c(c(=O)[nH]c(=O)n3C)n2CCSc2nc3ccccc3o2)C1 (stereo unspecified)
inactive: growth inhibition [1] -1.52% | growth inhibition [2] -1.66% | viability increase [3] -3.56% | viability [4] 98% | viability [5] 98.5% | inhibition [6] 0.55% | RAM network inhibition [7] 7.08%

CCOCCCNC(=O)C(c1ccc(Cl)cc1)N1CCN(c2ccccc2)CC1 (stereo unspecified)
inactive: growth inhibition [1] -7.14% | growth inhibition [2] 6.11% | viability increase [3] -2.39% | viability [4] 87% | viability [5] 85% | inhibition [6] 0.95% | RAM network inhibition [7] 3.13%

COc1ccc(OC)c(S(=O)(=O)n2nc(-c3ccccc3)cc2N)c1
inactive: growth inhibition [1] -6.75% | growth inhibition [2] -2.54% | viability increase [3] -2.02% | viability [4] 104% | viability [5] 103% | inhibition [6] 0.795% | RAM network inhibition [7] 1.93%

Cc1ccccc1NC(=O)CSc1[nH]c(=O)cc(C)c1C#N
inactive: growth inhibition [1] -1.3% | growth inhibition [2] 11.7% | viability increase [3] -0.42% | viability [4] 108% | viability [5] 101% | inhibition [6] 2.41% | RAM network inhibition [7] 1.7%

O=C(NCc1ccc2c(c1)OCO2)c1cc2c(s1)CSC2
inactive: growth inhibition [1] -4.81% | growth inhibition [2] 3.8% | viability increase [3] -1.75% | viability [4] 99.2% | viability [5] 95.5% | inhibition [6] 1.75% | RAM network inhibition [7] 0.94%

Cn1c(NC(=O)c2ccc(F)c(F)c2)cc(=O)n(C)c1=O
inactive: growth inhibition [1] -2.93% | growth inhibition [2] -3.23% | viability increase [3] -1.64% | viability [4] 95.7% | viability [5] 93.4% | inhibition [6] 0.925% | RAM network inhibition [7] 0.81%

CC(C)OC(=O)c1nnc(Cc2ccc(Cl)cc2)o1
inactive: growth inhibition [1] -6.46% | growth inhibition [2] 9.87% | viability increase [3] 0.7% | viability [4] 102% | viability [5] 102% | inhibition [6] -0.06% | RAM network inhibition [7] 1.93%
